# Source: ChEMBL document CHEMBL4837231, “Development of peptide epoxyketones as selective immunoproteasome inhibitors” (Eur J Med Chem, 2021)
# Legend:
# [1] = Inhibition of 20s proteasome beta 5c subunit (unknown origin); parameters: species or system Homo sapiens
# RPMI-8226 = assay: Antiproliferative activity against human RPMI-8226 cells assessed as inhibition of cell proliferation after 72 hrs by MTS assay; assay type: functional, cell-based; conditions: RPMI-8226, 72 h
# Method in brief: (§1)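 Cells grown in RPMI-1640 with 10% FBS and penicillin/streptomycin at 37 °C, 5% CO2. Seeded per well at 5×10³ (RPMI-8226) or 3×10⁴ (MM.1S), then exposed 72 h to graded compound concentrations or 0.2% DMSO vehicle. MTS/PMS added for 2–4 h; absorbance at 490 nm minus 690 nm. Inhibition = (Acontrol−Asample)/Acontrol; IC50 by sigmoidal variable-slope regression.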
# [2] = Selectivity ratio of IC50 for chymotrypsin-like activity of human 20s proteasome beta 5c subunit to IC50 for human proteasome subunit beta-5i chymotrypsin like activity
# [3] = target: T1, Proteasome subunit beta type-8 (Homo sapiens, UniProt P28062); assay: Inhibition of human proteasome subunit beta-5i chymotrypsin like activity using SUC-ANW-AMC as flurogenic substrate preincubated for 15 mins followed by substrate addition and measured after 1 hr by fluorescence assay
# T1 sequence (P28062 whole entry): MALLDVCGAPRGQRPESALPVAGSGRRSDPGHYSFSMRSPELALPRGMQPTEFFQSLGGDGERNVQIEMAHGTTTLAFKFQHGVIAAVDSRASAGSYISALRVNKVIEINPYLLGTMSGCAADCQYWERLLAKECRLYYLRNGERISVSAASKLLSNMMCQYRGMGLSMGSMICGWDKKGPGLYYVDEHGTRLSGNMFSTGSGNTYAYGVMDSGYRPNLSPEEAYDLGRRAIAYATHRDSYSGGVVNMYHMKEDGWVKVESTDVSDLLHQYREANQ
# Method in brief: (§2)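 Immunoproteasome derived from human PBMC, added at 1 μg/mL (pre-dilution) in 100 mM Tris-HCl pH 7.5. Compounds were diluted to a 10% DMSO solution. After 15 min preincubation at 25 °C, AMC substrate added (100 µM final) and incubated 1 h at 25 °C. Read at ex 355/em 460 nm; IC50 by sigmoidal variable-slope fitting.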
# [4] = target: T2, Proteasome Macropain subunit MB1 (Homo sapiens, UniProt P28074); assay: Inhibition of chymotrypsin-like activity of human 20s proteasome beta 5c subunit using suc-WLA-AMC as flurogenic substrate preincubated for 15 mins followed by substrate addition and measured after 1 hr by fluorescence assay
# T2 sequence (P28074 whole entry): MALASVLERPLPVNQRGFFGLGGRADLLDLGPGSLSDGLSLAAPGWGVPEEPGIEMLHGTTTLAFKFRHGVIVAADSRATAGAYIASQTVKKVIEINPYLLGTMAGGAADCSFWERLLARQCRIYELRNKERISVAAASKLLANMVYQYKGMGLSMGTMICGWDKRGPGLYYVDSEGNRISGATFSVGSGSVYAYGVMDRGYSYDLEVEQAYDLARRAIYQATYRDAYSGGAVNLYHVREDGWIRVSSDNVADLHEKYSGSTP
# Method in brief: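 Constitutive proteasome isolated from human hepatic cells, added at 40 μg/mL (pre-dilution) in 100 mM Tris-HCl pH 7.5. Compounds came from DMSO diluted in water (10% DMSO solution). Preincubated 15 min at 25 °C, then AMC substrate added (100 µM final) for 1 h at 25 °C. Fluorescence read at 355 nm excitation and 460 nm emission; IC50 from a variable-slope sigmoidal fit.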
# MM1.S = assay: Antiproliferative activity against human MM1.S cells assessed as inhibition of cell proliferation after 72 hrs by MTS assay; assay type: functional, cell-based; method in brief: as §1
# [5] = target: T3, Proteasome subunit beta type-9 (Homo sapiens, UniProt P28065); assay: Inhibition of human caspase-like activity of 20s proteasome beta 1i subunit using SUC-PAL-AMC as flurogenic substrate preincubated for 15 mins followed by substrate addition and measured after 1 hr by fluorescence assay; method in brief: as §2
# T3 sequence (P28065 whole entry): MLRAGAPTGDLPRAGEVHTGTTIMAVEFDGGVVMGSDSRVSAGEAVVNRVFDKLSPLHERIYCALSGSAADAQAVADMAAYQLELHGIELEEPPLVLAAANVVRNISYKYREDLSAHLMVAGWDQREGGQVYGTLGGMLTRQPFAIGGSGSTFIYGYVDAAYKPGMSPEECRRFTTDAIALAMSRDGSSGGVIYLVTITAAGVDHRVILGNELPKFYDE
# [6] = target: T4, Proteasome subunit beta type-10 (Homo sapiens, UniProt P40306); assay: Inhibition of human trypsin-like activity of 20s proteasome beta 2i subunit using SUC-VGR-AMC as flurogenic substrate preincubated for 15 mins followed by substrate addition and measured after 1 hr by fluorescence assay
# T4 sequence (P40306 whole entry): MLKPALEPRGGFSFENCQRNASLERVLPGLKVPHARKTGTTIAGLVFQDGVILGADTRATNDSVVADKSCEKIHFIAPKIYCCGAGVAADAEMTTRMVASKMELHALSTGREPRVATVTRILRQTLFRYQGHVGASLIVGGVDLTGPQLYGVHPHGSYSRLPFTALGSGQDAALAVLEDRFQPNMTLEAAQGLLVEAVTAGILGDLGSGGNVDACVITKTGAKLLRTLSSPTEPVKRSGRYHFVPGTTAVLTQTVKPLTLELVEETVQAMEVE
# Method in brief: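 Immunoproteasome derived from human PBMC, added at 1 μg/mL (pre-dilution) in 100 mM Tris-HCl pH 7.5. Compounds were diluted to a 10% DMSO solution. After 15 min preincubation at 25 °C, AMC substrate added (100 µM final) and incubated 1 h at 25 °C.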
Compound,IC50 [1] [nM],IC50 (RPMI-8226) [nM],Ratio IC50 [2],IC50 [3] [nM],IC50 [4] [nM],IC50 (MM1.S) [nM],IC50 [5] [nM],IC50 [6] [nM]
C[C@H](NC(=O)N1CCC(NC(=O)c2nccs2)CC1)C(=O)N[C@@H](Cc1c[nH]c2ccccc12)C(=O)N[C@@H](Cc1ccccc1)C(=O)[C@@]1(C)CO1,–,110,1.2,21.1,25.6,110,154,> 10000
COc1ccc(C[C@H](NC(=O)[C@@H](C)NC(=O)n2c3ccccc3c3ccccc32)C(=O)N[C@@H](Cc2ccccc2)C(=O)[C@@]2(C)CO2)cc1,–,–,1.9,38.2,71.7,–,–,–
COc1ccc(C[C@H](NC(=O)[C@@H](C)NC(=O)N2CCC(NC(=O)c3nccs3)CC2)C(=O)N[C@@H](CC2CCCCC2)C(=O)[C@@]2(C)CO2)cc1,–,–,3.8,718,2710,–,–,–
C[C@H](NC(=O)N1CCC(NC(=O)c2nccs2)CC1)C(=O)N[C@@H](Cc1c[nH]c2ccccc12)C(=O)N[C@@H](CC1CCCCC1)C(=O)[C@@]1(C)CO1,–,–,0.9,245,216,–,–,–
COc1ccc(C[C@H](NC(=O)[C@H](C)NC(=O)N2CCc3ccccc3C2)C(=O)N[C@@H](Cc2ccccc2)C(=O)[C@@]2(C)CO2)cc1,–,–,1.8,37.8,69.7,–,–,–
COc1ccc(C[C@H](NC(=O)[C@H](C)NC(=O)N2CCC(NC(=O)c3nccs3)CC2)C(=O)N[C@@H](CC2CCCCC2)C(=O)[C@@]2(C)CO2)cc1,–,–,1.9,129,245,–,–,–
COc1ccc(C[C@H](NC(=O)[C@@H](C)NC(=O)N2CCc3ccccc3C2)C(=O)N[C@@H](Cc2ccccc2)C(=O)[C@@]2(C)CO2)cc1,–,–,11.9,80.7,959,–,–,–
C[C@@H](NC(=O)N1CCC(NC(=O)c2nccs2)CC1)C(=O)N[C@@H](Cc1c[nH]c2ccccc12)C(=O)N[C@@H](CC1CCCCC1)C(=O)[C@@]1(C)CO1,–,–,1.5,719,1080,–,–,–
COc1ccc(C[C@H](NC(=O)[C@H](C)NC(=O)n2c3ccccc3c3ccccc32)C(=O)N[C@@H](Cc2ccccc2)C(=O)[C@@]2(C)CO2)cc1,–,–,0.6,61,35.5,–,–,–
C[C@@H](NC(=O)N1CCC(NC(=O)c2nccs2)CC1)C(=O)N[C@@H](Cc1c[nH]c2ccccc12)C(=O)N[C@@H](Cc1ccccc1)C(=O)[C@@]1(C)CO1,–,–,1.5,323,468,–,–,–

# Now from value to compound:
IC50 [1] [nM],IC50 (RPMI-8226) [nM],Ratio IC50 [2],IC50 [3] [nM],IC50 [4] [nM],IC50 (MM1.S) [nM],IC50 [5] [nM],IC50 [6] [nM],Compound
422,680,–,–,–,–,–,–,COc1ccc(C[C@H](NC(=O)[C@H](C)NC(=O)CN2CCOCC2)C(=O)N[C@@H](Cc2ccccc2)C(=O)[C@@]2(C)CO2)cc1
–,–,21.2,62.9,1330,–,–,–,COc1ccc(C[C@H](NC(=O)[C@@H](C)NC(=O)N2CCCC2)C(=O)N[C@@H](Cc2ccccc2)C(=O)[C@@]2(C)CO2)cc1
–,1880,24.1,25.1,606,1370,5770,> 10000,COc1ccc(C[C@H](NC(=O)[C@@H](C)NC(=O)N2CC[C@H](OC)C2)C(=O)N[C@@H](Cc2ccccc2)C(=O)[C@@]2(C)CO2)cc1
–,–,24.8,44.5,1110,–,–,–,COc1ccc(C[C@H](NC(=O)[C@@H](C)NC(=O)N2CCC(OC)C2)C(=O)N[C@@H](Cc2ccccc2)C(=O)[C@@]2(C)CO2)cc1 (stereo partly drawn)
–,680,8.2,29.9,244,220,4270,> 10000,COc1ccc(C[C@H](NC(=O)[C@@H](C)NC(=O)N2CCC[C@@H](OC)C2)C(=O)N[C@@H](Cc2ccccc2)C(=O)[C@@]2(C)CO2)cc1
–,–,3.9,18.9,74,–,–,–,COc1ccc(C[C@H](NC(=O)[C@H](C)NC(=O)N2CCC(OC)CC2)C(=O)N[C@@H](Cc2ccccc2)C(=O)[C@@]2(C)CO2)cc1
–,–,2,246,498,–,–,–,COc1ccc(C[C@H](NC(=O)[C@H](C)NC(=O)N2CCCC2)C(=O)N[C@@H](Cc2ccccc2)C(=O)[C@@]2(C)CO2)cc1
–,–,4.3,37.7,163,–,–,–,COc1ccc(C[C@H](NC(=O)[C@@H](C)NC(=O)N2CCC[C@H](OC)C2)C(=O)N[C@@H](Cc2ccccc2)C(=O)[C@@]2(C)CO2)cc1
–,–,5.2,56.8,293,–,–,–,COc1ccc(C[C@H](NC(=O)[C@H](C)NC(=O)N2CCC(OC)C2)C(=O)N[C@@H](Cc2ccccc2)C(=O)[C@@]2(C)CO2)cc1 (stereo partly drawn)
–,–,22.5,66,1480,–,–,–,COc1ccc(C[C@H](NC(=O)[C@@H](C)NC(=O)N2CC[C@@H](OC)C2)C(=O)N[C@@H](Cc2ccccc2)C(=O)[C@@]2(C)CO2)cc1
–,1920,24.9,26,647,1790,> 10000,> 10000,COc1ccc(C[C@H](NC(=O)[C@@H](C)NC(=O)N2CCC(OC)CC2)C(=O)N[C@@H](Cc2ccccc2)C(=O)[C@@]2(C)CO2)cc1
